Data taken from ChEMBL document CHEMBL1147858, “Short-chain 3-ketoceramides, strong apoptosis inducers against human leukemia HL-60 cells” (Bioorg Med Chem, 2007).
The source made the active and inactive calls. The rule behind the calls is not given here.

What was measured:
Assay type in all cases: functional, cell-based
Conditions in all cases: Homo sapiens
HL-60 [1] = assay: Antileukemic effect against HL60 cells assessed as cell survival at 1 uM after 6 hrs by MTT assay relative to C2-Cer
Outline: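 Serum-free RPMI 1640 HL-60 suspension (0.4–1 × 10^6 cells/mL after two washes), […] per well; compounds added from ethanol stocks (1–20 mM), final EtOH 0.1%, vehicle control 0.1% EtOH; 6 h exposure; MTT (10 µL of 5 mg/mL) added 2 h before end; formazan dissolved with 0.04 M HCl in isopropanol.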

HL-60 [2] = assay: Induction of apoptosis in HL60 cells assessed as DNA fragmentation at 5uM
Outline: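 HL-60 cells (2 × 10^6 cells/2 mL) exposed for various periods, ethanol vehicle; lysed in Tris/EDTA/0.5% Triton X-100, soluble lysate treated with RNase A (0.2 mg/mL, 1 h, 37 °C) then proteinase K (0.2 mg/mL, 50 °C, 30 min); DNA isopropanol-precipitated overnight at −20 °C, run on 2.0% agarose at 50 V, ethidium bromide stained, UV visualized.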

HL-60 [3] = assay: Effect on apoptosis in HL60 cells assessed as caspase-3 activation at 5 uM by Western blot analysis
Outline: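 HL-60 cells exposed 2–6 h (also 30–90 min) to compound, ethanol vehicle (final EtOH 0.1%); cells pelleted, PBS-washed twice, lysed in urea/SDS/β-mercaptoethanol buffer, boiled 3 min, run on 14% SDS-PAGE, PVDF blot probed with rabbit polyclonal anti-caspase-3 and alkaline phosphatase-coupled goat anti-rabbit; pro- versus active caspase-3 bands read.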

HL-60 [4] = assay: Effect on apoptosis in HL60 cells assessed as mitochondrial cytochrome C release at 5 uM by Western blot analysis
Outline: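 HL-60 cells (6 × 10^6 cells/mL) treated for various periods, ethanol vehicle; PBS-washed, Dounce-homogenized in HEPES/KCl/EDTA/EGTA/DTT buffer with protease inhibitors; 1000g spin removes nuclei/heavy membranes, mitochondria-rich fraction pelleted, supernatant spun at 100,000g for cytosol; both fractions immunoblotted with anti-cytochrome c.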

Q: Which Activity (HL-60 [1]) does the source give for `CCCCCCCCCCCCC/C=C/C(=O)[C@H](CO)NC(C)=O` here?
A: The Activity was “Active”.

Q: And the Activity (HL-60 [2])?
A: Its Activity is “Active”.

Q: What about the Activity (HL-60 [3]) of the same compound?
A: The Activity was “Active”.

Q: What about the Activity (HL-60 [4]) of the same compound?
A: The Activity was “Active”.

Q: For `CCCCCCCCCCC/C=C/C=C/C(=O)[C@H](CO)NC(C)=O`, which Activity (HL-60 [1]) is on record?
A: Its Activity is “inactive”.

Q: And the Activity (HL-60 [3])?
A: The Activity was “Active”.

Q: What about the Activity (HL-60 [4]) of the same compound?
A: The Activity was “Active”.

Q: What does the source list for `CCCCCCCCCCCCC/C=C/C(=O)[C@H](COC)NC(C)=O`?
A: Activity (HL-60 [1]): Active; Activity (HL-60 [2]): Active; Activity (HL-60 [3]): Active; Activity (HL-60 [4]): Active
